Rows were chosen to be rich in hits. Some 1.8% of all compounds tested hit in one or more screens of this group.
CXCR6 inh: CXCR6 receptor inhibitors, primary screen, cell-based, beta-arrestin, luminescence, CHO-K1 PathHunter, 1536-well; C-X-C chemokine receptor type 6 (Homo sapiens), O00574; 0.36% of 360,000 active; inhibition, % at 20 µM; in the data active = inhibition above about 34%, passing the limit was not always enough;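 also: antagonist mode with CXCL16 agonist at 10 nM final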
CCR6 antag: CCR6 receptor antagonists, primary screen, cell-based, CHO-K1, luminescence, beta-arrestin, uHTS | C-C chemokine receptor type 6 (Homo sapiens), P51684 | CHO-K1 CCR6 PathHunter beta-arrestin, CCL20-stimulated | inhibition, % at 20 µM | 0.49% of 340,000 active;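 active = compounds whose inhibition of the agonist-driven luminescence signal at 20 µM reaches about 50%, limit read from the data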;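 also: cells stimulated with CCL20 at 14 nM final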
APJ antag: antagonists of human apelin receptor APJ, primary screen, CHO-K1 cells, beta-arrestin complementation, luminescence. AID 2521, 2010. P35414. 0.32% of 330,000 active. inhibition, % at 20 µM;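 active = inhibition above about 40% at 20 µM, limit read from the data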;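 also: cells challenged with 10 nM apelin-13 agonist together with compound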
EBI2 antag: EBI2 receptor antagonists, beta-arrestin recruitment, primary screen, cell-based, luminescence, 7a,25-OHC stimulation, uHTS; 0.81% of 360,000 active; inhibition, % at 5 µM; G-protein coupled receptor 183 (Homo sapiens), P32249; 7a,25-OHC stimulated; in the data active = inhibition above about 38%;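 also: enzyme fragment complementation signal reports receptor beta-arrestin coupling in cells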
Target sequence (P32249 whole entry, looked up, the tested form may be a part): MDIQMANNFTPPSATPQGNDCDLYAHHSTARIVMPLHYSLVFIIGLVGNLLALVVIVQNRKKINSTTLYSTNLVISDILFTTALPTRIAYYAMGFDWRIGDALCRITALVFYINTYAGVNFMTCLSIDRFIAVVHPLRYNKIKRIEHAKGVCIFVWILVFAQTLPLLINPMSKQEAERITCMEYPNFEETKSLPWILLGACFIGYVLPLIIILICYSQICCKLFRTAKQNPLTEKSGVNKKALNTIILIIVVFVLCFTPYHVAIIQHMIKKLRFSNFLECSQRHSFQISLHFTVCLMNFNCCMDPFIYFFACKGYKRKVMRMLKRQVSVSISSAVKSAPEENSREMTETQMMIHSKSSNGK
APJ agonist: agonists of human apelin receptor APJ, primary screen, CHO-K1 cells, PathHunter beta-arrestin, luminescence; activation, % at 20 µM; P35414; 0% DMSO wells, 100% apelin; AID 2520, 2010; 0.11% of 330,000 active;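 active = activation more than six SD over the plate average, tested at 20 µM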
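Material: engineered CHO-K1 APJ arrestin reporter cells; amount: 1000 CHO-K1 reporter cells seeded per well; incubation: compound stimulation 90 min at 25 °C, detection 60 min; signal: luminescent beta-gal fragment complementation, chemiluminescent substrate; read-out basis: APJ agonist activity; controls: DMSO-only wells as negative, 10 nM Apelin-13 as positive control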
Beta2AR agonist: beta2AR agonists driving receptor internalization, primary screen, cell-based, FAP fluorogen, flow cytometry. Beta-2 adrenergic receptor (Homo sapiens), P07550. 0.43% of 340,000 active. Am2.2-beta2AR cells. response, % (no concentration beside the values);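 active = response above a set limit, near 3 SD of response in nonfluorescent compounds, cut at about 42% in these data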
EBI2 conf: EBI2 antagonist hit retest, beta-arrestin, confirmation, cell-based, single concentration, luminescence, 7a,25-OHC stimulation. shares compounds with EBI2 antag. 7a,25-OHC antagonism. inhibition, % at 5 µM. 29% of 2,400 active;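 active = inhibition of at least 50%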
EBI2 ag: EBI2 agonist activity of antagonist hits, confirmation, counter-screen for EBI2 antagonist project, cell-based, single concentration, agonist mode, luminescence; 2,400 tested, under 10 active; shares compounds with EBI2 antag; activation, % at 5 µM; EBI2-expressing cells, 60 min; 0% vehicle, 100% 7α,25-dihydroxycholesterol control; AID 652000, 2013;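 active = activation of at least 50%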
bGal counter: E. coli beta-galactosidase enzyme inhibition, confirmation, counter-screen for EBI2 antagonist project, biochemical, luminescence, single concentration. shares compounds with EBI2 antag. purified beta-galactosidase, luminescent Galacton Star, 15 min. inhibition, % at 5 µM. 1% of 2,400 active. AID 652176, 2013;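 active = replicate-average signal at least 3 plate SD below neutral wells, shown as high inhibition, flagging enzyme-inhibiting false positives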;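 also: higher means stronger loss of beta-gal luminescence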
Numbers stand for hits; n = inactive; x = no result given.

SMILES	CXCR6 inh	CCR6 antag	APJ antag	EBI2 antag	APJ agonist	Beta2AR agonist	EBI2 conf	EBI2 ag	bGal counter
Cc1ccc(C(=O)COC(=O)c2ccc3c(c2)C(=O)N(c2cccc4ncccc24)C3=O)cc1	n	n	n	n	n	n	x	x	x
C(=N\N(c1ccccc1)c1ccccc1)/c1ccc(N2CCOCC2)s1	n	n	n	56.1	n	n	n	n	n
COc1ccc(NC(=O)CN(Cc2ccco2)Cc2ccco2)cc1S(=O)(=O)N1CCCCC1	n	n	n	n	n	n	x	x	x
COc1ccc(OCCN2CCC(C(=O)NC(c3ccsc3)c3ccccc3C)CC2)cc1 (centres undefined)	n	x	x	n	x	x	x	x	x
O=C1CCCCC1(O)Cc1ccc2c(c1)OCO2 (centres undefined)	n	n	x	n	x	n	x	x	x
COc1cc(C#Cc2c(-c3cncn3C)n(C)c3ccc(-c4cc(OC)c(OC)c(OC)c4)cc23)cc(OC)c1	n	n	n	49.6	n	n	n	n	n
CCOC(=O)c1c(NC(=O)CN(C)C2CCN(C)CC2)sc(C(=O)Nc2ccccc2)c1C	n	n	n	n	n	n	x	x	x
CCn1c(SCC(=O)NNC(=O)c2ccc(C)cc2)nnc1-c1ccncc1	n	n	n	n	n	n	x	x	x
Cc1ccc(S(=O)(=O)N2CCC(C(=O)OCCOc3ccccc3)CC2)cc1C	n	n	n	45.5	n	n	n	n	n
O=c1oc2cc(O)c(Cl)cc2c2ccccc12	n	n	n	n	n	n	x	x	x
COCCOC(=O)c1c(NC(=O)CNC2CCCc3ccccc32)sc(C(N)=O)c1C (centres undefined)	n	n	n	82.0	n	n	n	n	n
CCN1CCN(c2ccc(S(=O)(=O)N3CCOCC3)cc2NC(=O)/C=C/c2ccc(C)cc2)CC1	n	n	n	94	n	n	91	n	n
CSc1ccc(/C=C/C(=O)N2CCCN(C)CC2)cc1	n	n	n	87	n	n	57	n	n
Cc1c(C(=O)N2CCN(c3ncccn3)CC2)oc2ccc(Cl)cc12	n	n	n	56	n	n	n	n	n
CCOC(=O)C1Oc2ccccc2C(c2ccc(C)cc2)=C1C(=O)OC (centres undefined)	n	n	x	n	x	n	x	x	x
Cc1ccc(S(=O)(=O)N2CCOCC2)cc1C(=O)Nc1ccccc1N1CCOCC1	n	n	n	n	n	n	x	x	x
COC(=O)[C@]12CCCCC=C1N(Cc1cccc3ccccc13)C(=O)[C@H](CC(=O)NCC1CCCCC1)C2	n	x	x	n	x	x	x	x	x
Cc1ccc(OCc2nnnn2-c2ccccc2)cc1	n	n	n	51	n	n	n	n	n
O=C(COc1ccc(Cc2ccccc2)cc1)c1ccc(F)cc1	n	n	n	n	n	n	x	x	x
COc1cccc(C(=O)N2CCN(C(=O)c3ccc(-c4ccccc4)cc3)CC2)c1OC	n	n	n	78	n	n	n	n	n
CN1CCN(C(=O)c2cc3cc(Cl)ccc3[nH]2)CC1	n	n	n	56	n	n	n	n	n
CCOC(=O)c1ccc2c(c1)n(CC)c(/C=C/N(C)c1ccccc1)[n+]2CC	n	n	n	n	n	n	x	x	x

From PubChem
